{"source": "ChEMBL document CHEMBL5705905", "about": "“Pharmacological targeting of kinases MST1 and MST2 augments tissue repair and regeneration” (Sci Transl Med, 2016)", "key": {"[1]": {"test": "AUC (0 to infinity) in male Sprague-Dawley rat at 5 mg/kg, iv measured for 24 hrs by LC-MS/MS analysis", "format": "ADME, organism-based", "details": "in vivo", "method_in_brief": "(§1)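 Sprague-Dawley rats, single intravenous or oral dose. Parameters (half-life, AUC, bioavailability) reported in a supplementary table.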"}, "[2]": {"biological_target": "Mitogen-activated protein kinase 15 (Homo sapiens) (UniProt Q8TD08)", "test": "Inhibition of ERK8 (unknown origin) assessed as remaining activity at 1 uM by Kinome scan method relative to control"}, "[3]": {"test": "AUC (0 to t) in male Sprague-Dawley rat at 5 mg/kg, iv measured for 24 hrs by LC-MS/MS analysis", "format": "ADME, organism-based", "details": "in vivo", "method_in_brief": "as §1"}, "[4]": {"system": "Tyrosine-protein kinase ABL1 (Homo sapiens), P00519 [T315I]", "test": "Inhibition of phosphorylated ABL1 T315I mutant (unknown origin) assessed as remaining activity at 1 uM by Kinome scan method relative to control"}, "[5]": {"biological_target": "Tyrosine-protein kinase Srms (Homo sapiens) (UniProt Q9H3Y6)", "test": "Inhibition of SRMS (unknown origin) assessed as remaining activity at 1 uM by Kinome scan method relative to control"}, "[6]": {"biological_target": "Angiopoietin-1 receptor (Homo sapiens) (UniProt Q02763)", "sequence (Q02763 whole entry)": "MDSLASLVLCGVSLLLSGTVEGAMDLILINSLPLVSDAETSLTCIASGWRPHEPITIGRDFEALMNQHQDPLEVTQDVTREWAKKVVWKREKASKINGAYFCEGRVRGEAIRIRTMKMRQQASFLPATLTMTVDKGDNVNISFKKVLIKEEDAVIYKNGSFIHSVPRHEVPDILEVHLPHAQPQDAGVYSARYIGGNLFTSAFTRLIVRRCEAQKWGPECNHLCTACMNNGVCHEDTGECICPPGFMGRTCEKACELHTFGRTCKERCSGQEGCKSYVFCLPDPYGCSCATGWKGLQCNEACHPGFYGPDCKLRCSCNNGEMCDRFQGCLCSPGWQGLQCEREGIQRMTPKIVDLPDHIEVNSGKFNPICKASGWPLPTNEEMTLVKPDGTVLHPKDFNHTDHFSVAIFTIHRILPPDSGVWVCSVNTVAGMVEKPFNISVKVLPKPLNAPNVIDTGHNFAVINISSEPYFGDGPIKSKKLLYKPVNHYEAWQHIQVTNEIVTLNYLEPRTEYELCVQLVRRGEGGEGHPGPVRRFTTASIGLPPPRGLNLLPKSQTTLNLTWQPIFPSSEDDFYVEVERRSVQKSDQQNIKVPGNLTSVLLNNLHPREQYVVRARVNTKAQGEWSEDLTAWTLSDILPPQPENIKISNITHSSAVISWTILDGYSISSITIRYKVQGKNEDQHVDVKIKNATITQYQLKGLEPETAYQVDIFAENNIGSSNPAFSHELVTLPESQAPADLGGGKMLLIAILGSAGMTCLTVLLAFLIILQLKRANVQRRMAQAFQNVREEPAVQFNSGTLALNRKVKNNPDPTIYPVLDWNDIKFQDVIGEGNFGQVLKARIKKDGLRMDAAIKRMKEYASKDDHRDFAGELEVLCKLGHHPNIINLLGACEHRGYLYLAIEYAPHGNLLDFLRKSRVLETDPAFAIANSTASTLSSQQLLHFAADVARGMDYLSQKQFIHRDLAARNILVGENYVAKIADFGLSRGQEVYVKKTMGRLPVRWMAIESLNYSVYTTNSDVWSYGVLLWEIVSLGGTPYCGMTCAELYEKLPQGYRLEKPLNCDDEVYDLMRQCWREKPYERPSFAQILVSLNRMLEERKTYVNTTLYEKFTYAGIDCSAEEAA", "test": "Inhibition of TIE2 (unknown origin) assessed as remaining activity at 1 uM by Kinome scan method relative to control"}, "[7]": {"biological_target": "Calcium/calmodulin-dependent protein kinase type II subunit alpha (Homo sapiens) (UniProt Q9UQM7)", "test": "Inhibition of CAMK2A (unknown origin) assessed as remaining activity at 1 uM by Kinome scan method relative to control", "method_in_brief": "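Active-site-dependent competition-binding profiling (KINOMEscan) at 1 μM against a 468-kinase panel; compound supplied from a 10 mM DMSO stock. Read-out is ctrl% = (test signal − positive control signal)/(negative control signal − positive control signal) × 100. DMSO is the negative control (100%) and a control compound the positive control (0%). Lower ctrl% means tighter binding.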"}, "[8]": {"biological_target": "Non-receptor tyrosine-protein kinase TYK2 (Homo sapiens, UniProt P29597)", "sequence (P29597 whole entry, the tested form may be a part)": "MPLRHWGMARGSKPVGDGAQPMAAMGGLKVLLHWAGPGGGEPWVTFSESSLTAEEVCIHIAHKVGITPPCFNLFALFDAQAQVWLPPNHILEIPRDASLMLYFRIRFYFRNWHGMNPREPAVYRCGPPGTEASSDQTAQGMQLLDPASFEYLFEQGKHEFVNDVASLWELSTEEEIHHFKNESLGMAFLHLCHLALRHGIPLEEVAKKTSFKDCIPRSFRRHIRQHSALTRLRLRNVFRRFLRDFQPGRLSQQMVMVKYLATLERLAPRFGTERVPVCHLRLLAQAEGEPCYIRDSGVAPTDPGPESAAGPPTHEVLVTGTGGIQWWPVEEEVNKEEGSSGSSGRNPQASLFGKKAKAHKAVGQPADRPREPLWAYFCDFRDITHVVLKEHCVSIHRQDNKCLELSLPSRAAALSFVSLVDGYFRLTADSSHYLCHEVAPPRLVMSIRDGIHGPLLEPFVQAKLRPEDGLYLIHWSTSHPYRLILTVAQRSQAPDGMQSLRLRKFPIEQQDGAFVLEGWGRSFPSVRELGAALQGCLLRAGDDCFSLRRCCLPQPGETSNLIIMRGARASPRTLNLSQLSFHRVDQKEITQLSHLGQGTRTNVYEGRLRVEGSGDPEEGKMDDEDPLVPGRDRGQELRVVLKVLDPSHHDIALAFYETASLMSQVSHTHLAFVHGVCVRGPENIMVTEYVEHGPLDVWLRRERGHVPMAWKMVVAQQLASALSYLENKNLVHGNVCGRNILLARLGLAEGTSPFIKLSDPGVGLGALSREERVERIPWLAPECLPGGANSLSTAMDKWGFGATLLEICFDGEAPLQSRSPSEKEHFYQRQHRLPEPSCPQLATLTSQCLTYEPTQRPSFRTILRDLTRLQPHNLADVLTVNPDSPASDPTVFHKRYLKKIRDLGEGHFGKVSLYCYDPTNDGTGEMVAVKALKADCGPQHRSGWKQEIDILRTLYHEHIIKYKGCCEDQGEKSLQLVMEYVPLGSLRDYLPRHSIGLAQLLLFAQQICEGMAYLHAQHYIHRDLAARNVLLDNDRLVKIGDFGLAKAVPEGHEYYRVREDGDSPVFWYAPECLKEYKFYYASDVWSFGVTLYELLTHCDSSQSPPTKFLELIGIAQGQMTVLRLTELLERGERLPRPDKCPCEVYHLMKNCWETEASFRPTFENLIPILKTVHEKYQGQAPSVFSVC", "test": "Inhibition of TYK2 JH2 domain (unknown origin) assessed as remaining activity at 1 uM by Kinome scan method relative to control"}, "[9]": {"test": "Clearance in male Sprague-Dawley rat at 5 mg/kg, iv measured for 24 hrs by LC-MS/MS analysis", "format": "ADME, organism-based", "details": "in vivo", "method_in_brief": "as §1"}, "Mus musculus [10]": {"system": "Mus musculus", "test": "Protection against human hepatocyte transplanted FRG mouse assessed as increase in FAH level at 1 mg/kg, ip administrated once a daily for 28 days by H&E staining based immunohistochemical analysis", "format": "functional, organism-based", "details": "Liver, time 28.0 day"}, "[11]": {"biological_target": "5'-AMP-activated protein kinase catalytic subunit alpha-2 (Homo sapiens) (UniProt P54646)", "sequence (P54646 whole entry, looked up)": "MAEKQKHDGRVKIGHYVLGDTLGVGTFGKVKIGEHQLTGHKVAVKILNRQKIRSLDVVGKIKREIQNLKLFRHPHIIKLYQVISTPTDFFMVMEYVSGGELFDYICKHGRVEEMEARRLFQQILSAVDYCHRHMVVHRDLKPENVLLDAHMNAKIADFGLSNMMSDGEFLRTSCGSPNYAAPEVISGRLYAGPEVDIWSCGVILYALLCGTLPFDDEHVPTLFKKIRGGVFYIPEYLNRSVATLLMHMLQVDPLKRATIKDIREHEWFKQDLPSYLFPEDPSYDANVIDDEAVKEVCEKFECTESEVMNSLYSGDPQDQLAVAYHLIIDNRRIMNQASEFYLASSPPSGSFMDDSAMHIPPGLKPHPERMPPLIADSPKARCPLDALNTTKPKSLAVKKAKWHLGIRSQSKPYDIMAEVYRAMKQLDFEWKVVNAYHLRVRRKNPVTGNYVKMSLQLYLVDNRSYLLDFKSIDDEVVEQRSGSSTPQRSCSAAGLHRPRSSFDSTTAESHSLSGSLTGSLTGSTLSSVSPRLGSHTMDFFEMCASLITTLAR", "test": "Inhibition of AMPK-alpha2 (unknown origin) assessed as remaining activity at 1 uM by Kinome scan method relative to control", "method_in_brief": "(§2)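 Active-site-dependent competition-binding (KINOMEscan) panel of 468 kinases, test compound at 1 μM (from a 10 mM DMSO stock). Read-out is ctrl% = (test signal − positive control signal)/(negative control signal − positive control signal) × 100. DMSO is the negative control (100%) and a control compound is the positive control (0%). Lower ctrl% means tighter binding.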"}, "[12]": {"biological_target": "Serine/threonine-protein kinase TNNI3K (Homo sapiens) (UniProt Q59H18)", "sequence (Q59H18 whole entry)": "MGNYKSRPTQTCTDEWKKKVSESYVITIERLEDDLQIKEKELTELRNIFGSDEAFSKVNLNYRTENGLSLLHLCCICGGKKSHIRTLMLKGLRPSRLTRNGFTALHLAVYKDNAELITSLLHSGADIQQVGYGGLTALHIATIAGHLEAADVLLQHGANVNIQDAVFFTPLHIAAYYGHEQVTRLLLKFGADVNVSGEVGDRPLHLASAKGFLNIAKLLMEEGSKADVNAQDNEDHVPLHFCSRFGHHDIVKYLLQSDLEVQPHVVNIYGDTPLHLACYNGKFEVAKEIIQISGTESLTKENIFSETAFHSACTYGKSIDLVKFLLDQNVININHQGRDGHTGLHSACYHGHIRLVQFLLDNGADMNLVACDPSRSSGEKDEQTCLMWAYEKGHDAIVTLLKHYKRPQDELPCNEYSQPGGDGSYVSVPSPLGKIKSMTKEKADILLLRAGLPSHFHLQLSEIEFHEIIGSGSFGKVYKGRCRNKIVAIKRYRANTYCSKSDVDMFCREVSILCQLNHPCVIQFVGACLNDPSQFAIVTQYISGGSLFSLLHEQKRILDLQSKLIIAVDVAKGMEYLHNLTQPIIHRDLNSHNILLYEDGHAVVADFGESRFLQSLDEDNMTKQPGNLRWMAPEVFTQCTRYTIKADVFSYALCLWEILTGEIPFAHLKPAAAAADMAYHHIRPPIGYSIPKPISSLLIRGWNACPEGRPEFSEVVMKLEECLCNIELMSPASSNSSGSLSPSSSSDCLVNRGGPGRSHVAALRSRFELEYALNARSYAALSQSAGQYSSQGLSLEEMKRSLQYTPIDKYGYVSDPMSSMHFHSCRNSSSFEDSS", "test": "Inhibition of TNNI3K (unknown origin) assessed as remaining activity at 1 uM by Kinome scan method relative to control"}, "[13]": {"biological_target": "Mitogen-activated protein kinase kinase kinase 3 (Homo sapiens) (UniProt Q99759)", "sequence (Q99759 whole entry)": "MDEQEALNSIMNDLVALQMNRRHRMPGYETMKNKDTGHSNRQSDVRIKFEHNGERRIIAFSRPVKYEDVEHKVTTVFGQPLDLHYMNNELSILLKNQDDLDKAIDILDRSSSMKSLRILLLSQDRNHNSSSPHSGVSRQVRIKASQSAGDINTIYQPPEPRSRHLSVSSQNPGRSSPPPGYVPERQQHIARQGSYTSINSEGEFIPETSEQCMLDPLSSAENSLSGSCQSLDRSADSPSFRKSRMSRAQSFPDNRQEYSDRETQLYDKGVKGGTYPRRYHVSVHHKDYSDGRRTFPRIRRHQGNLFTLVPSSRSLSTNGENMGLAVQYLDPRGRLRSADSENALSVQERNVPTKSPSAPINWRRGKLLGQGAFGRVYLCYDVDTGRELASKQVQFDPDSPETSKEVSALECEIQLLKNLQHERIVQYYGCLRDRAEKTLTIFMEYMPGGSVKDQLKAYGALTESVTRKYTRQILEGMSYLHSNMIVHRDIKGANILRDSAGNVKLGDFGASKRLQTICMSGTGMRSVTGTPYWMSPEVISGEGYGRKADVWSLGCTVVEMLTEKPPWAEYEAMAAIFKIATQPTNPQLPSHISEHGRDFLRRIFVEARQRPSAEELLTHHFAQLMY", "test": "Inhibition of MAP3K3 (unknown origin) assessed as remaining activity at 1 uM by Kinome scan method relative to control"}, "[14]": {"biological_target": "Ephrin type-A receptor 7 (Homo sapiens) (UniProt Q15375)", "test": "Inhibition of EPHA7 (unknown origin) assessed as remaining activity at 1 uM by Kinome scan method relative to control"}, "[15]": {"biological_target": "Ephrin type-A receptor 8 (Homo sapiens) (UniProt P29322)", "test": "Inhibition of EPHA8 (unknown origin) assessed as remaining activity at 1 uM by Kinome scan method relative to control"}, "[16]": {"biological_target": "RAF proto-oncogene serine/threonine-protein kinase (Homo sapiens) (UniProt P04049)", "test": "Inhibition of RAF1 (unknown origin) assessed as remaining activity at 1 uM by Kinome scan method relative to control"}, "[17]": {"system": "Tyrosine-protein kinase ABL1 (Homo sapiens), P00519 [H396P]", "test": "Inhibition of ABL1 H396P mutant (unknown origin) assessed as remaining activity at 1 uM by Kinome scan method relative to control", "method_in_brief": "as §2"}, "Homo sapiens": {"species_on_record": "Homo sapiens", "test": "Inhibition of ALK C1156V mutant (unknown origin) assessed as remaining activity at 1 uM by Kinome scan method relative to control", "method_in_brief": "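KINOMEscan active-site-dependent competition-binding panel of 468 kinases, compound at 1 μM from a DMSO stock. Result reported as ctrl% = (test signal − positive control signal)/(negative control signal − positive control signal) × 100. The negative control is DMSO (100%) and the positive control is a control compound (0%). Lower ctrl% means tighter binding.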"}, "Mus musculus [18]": {"system": "Mus musculus", "test": "Protection against APAP induced liver injury in mouse assessed as continual expansion of centrilobular necrotic lesions at 1 mg/kg, ip administered at 2.5 hrs by H&E staining", "format": "functional, organism-based"}, "[19]": {"biological_target": "Mitogen-activated protein kinase kinase kinase kinase 2 (Homo sapiens) (UniProt Q12851)", "test": "Inhibition of MAP4K2 (unknown origin) assessed as remaining activity at 1 uM by Kinome scan method relative to control"}, "[20]": {"biological_target": "Mitogen-activated protein kinase kinase kinase 7 (Homo sapiens) (UniProt O43318)", "test": "Inhibition of TAK1 (unknown origin) assessed as remaining activity at 1 uM by Kinome scan method relative to control"}, "[21]": {"test": "Acute toxicity in wild-type mouse assessed as ratio of liver weight to body weight at 1 mg/kg,ip administrated twice daily for 7 days", "format": "organism-based", "details": "in vivo, 168 h, time 7 day", "method_in_brief": "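Wild-type mice underwent two-thirds partial hepatectomy with vehicle or 1 mg/kg i.p. twice per day, starting with a dose before surgery. Liver/body weight ratio was followed over postoperative days, n = 5; means ± SD.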"}, "[22]": {"biological_target": "Serine/threonine-protein kinase 10 (Homo sapiens) (UniProt O94804)", "test": "Inhibition of LOK (unknown origin) assessed as remaining activity at 1 uM by Kinome scan method relative to control"}, "[23]": {"biological_target": "Mitogen-activated protein kinase 7 (Homo sapiens) (UniProt Q13164)", "test": "Inhibition of ERK5 (unknown origin) assessed as remaining activity at 1 uM by Kinome scan method relative to control"}, "[24]": {"biological_target": "Tyrosine-protein kinase ABL1 (Homo sapiens, UniProt P00519, Q252H)", "test": "Binding affinity to phosphorylated ABL1 Q252H mutant (unknown origin) assessed as dissociation constant"}, "[25]": {"biological_target": "Myosin light chain kinase 2, skeletal/cardiac muscle (Homo sapiens) (UniProt Q9H1R3)", "sequence (Q9H1R3 whole entry)": "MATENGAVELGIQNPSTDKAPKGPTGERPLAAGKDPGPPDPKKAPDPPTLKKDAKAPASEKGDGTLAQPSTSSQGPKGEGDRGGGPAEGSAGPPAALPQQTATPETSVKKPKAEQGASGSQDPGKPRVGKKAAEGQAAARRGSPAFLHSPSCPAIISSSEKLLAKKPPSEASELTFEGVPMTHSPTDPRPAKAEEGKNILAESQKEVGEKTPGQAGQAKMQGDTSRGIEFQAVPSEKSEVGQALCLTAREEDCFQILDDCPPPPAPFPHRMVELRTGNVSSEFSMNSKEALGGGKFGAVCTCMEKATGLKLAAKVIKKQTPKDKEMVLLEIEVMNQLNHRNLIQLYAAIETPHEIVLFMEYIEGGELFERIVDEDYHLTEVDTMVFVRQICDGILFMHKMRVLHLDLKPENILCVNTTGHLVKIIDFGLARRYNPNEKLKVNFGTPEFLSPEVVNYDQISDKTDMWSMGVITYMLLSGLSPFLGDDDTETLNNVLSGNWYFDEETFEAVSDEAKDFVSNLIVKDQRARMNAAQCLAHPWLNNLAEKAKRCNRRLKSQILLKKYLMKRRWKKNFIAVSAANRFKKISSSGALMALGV", "test": "Inhibition of MYLK2 (unknown origin) assessed as remaining activity at 1 uM by Kinome scan method relative to control"}, "[26]": {"biological_target": "Ribosomal protein S6 kinase beta-1 (Homo sapiens) (UniProt P23443)", "test": "Inhibition of S6K1 (unknown origin) assessed as remaining activity at 1 uM by Kinome scan method relative to control"}}, "note": "Calls of active or inactive are those of the source. The calls are words filed in the database; no cut-off is given here.", "data": [{"compound": "CN1C(=O)c2sccc2N(C)c2nc(Nc3ccc(S(N)(=O)=O)cc3)ncc21", "values": [{"measurement": "AUC(0-inf)", "setting": "[1]", "value": 1270, "unit": "ng·h/mL"}, {"measurement": "Activity", "setting": "[2]", "value": 79, "unit": "%"}, {"measurement": "AUC(0-t) at 24 h", "setting": "[3]", "value": 1260, "unit": "ng·h/mL"}, {"measurement": "Activity", "setting": "[4]", "value": 1.6, "unit": "%"}, {"measurement": "Activity", "setting": "[5]", "value": 100, "unit": "%"}, {"measurement": "Activity", "setting": "[6]", "value": 74, "unit": "%"}, {"measurement": "Activity", "setting": "[7]", "value": 77, "unit": "%"}, {"measurement": "Activity", "setting": "[8]", "value": 71, "unit": "%"}, {"measurement": "clearance", "setting": "[9]", "value": 65.8, "unit": "mL/min/kg"}, {"measurement": "Activity", "setting": "Mus musculus [10]", "value": "Active"}, {"measurement": "Activity", "setting": "[11]", "value": 100, "unit": "%"}, {"measurement": "Activity", "setting": "[12]", "value": 100, "unit": "%"}, {"measurement": "Activity", "setting": "[13]", "value": 2, "unit": "%"}, {"measurement": "Activity", "setting": "[14]", "value": 98, "unit": "%"}, {"measurement": "Activity", "setting": "[15]", "value": 100, "unit": "%"}, {"measurement": "Activity", "setting": "[16]", "value": 80, "unit": "%"}, {"measurement": "Activity", "setting": "[17]", "value": 11, "unit": "%"}, {"measurement": "Activity", "setting": "Homo sapiens", "value": 95, "unit": "%"}, {"measurement": "Activity", "setting": "Mus musculus [18]", "value": "Active"}, {"measurement": "Activity", "setting": "[19]", "value": 77, "unit": "%"}, {"measurement": "Activity", "setting": "[20]", "value": 71, "unit": "%"}, {"measurement": "Activity", "setting": "[21]", "value": "Toxic"}, {"measurement": "Activity", "setting": "[22]", "value": 100, "unit": "%"}, {"measurement": "Activity", "setting": "[23]", "value": 60, "unit": "%"}, {"measurement": "Kd", "setting": "[24]", "value": 24, "unit": "nM"}, {"measurement": "Activity", "setting": "[25]", "value": 92, "unit": "%"}, {"measurement": "Activity", "setting": "[26]", "value": 100, "unit": "%"}]}]}
